Our source for the CC50 and EC50 values is ChEMBL document CHEMBL1275367, “Diastereoselective synthesis of aryloxy phosphoramidate prodrugs of 3'-deoxy-2',3'-didehydrothymidine monophosphate” (J Med Chem, 2010).

The nature of series [1]: Cytotoxicity against human CEM/0 cells. In kind it is cell-based, CCRF-CEM. The method, boiled down:
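Proliferation of CEM cells measured by Coulter particle counting across a range of compound concentrations. CC50 is the concentration inhibiting cell proliferation by 50%.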

In series [2] the test system is Human immunodeficiency virus 1. The experiment in a line: Antiviral activity against HIV1 3B infected in human CEM/0 cells assessed as inhibition of virus-induced cytopathicity after 4 to 5 days. It counts as functional, organism-based. The note with it: Human immunodeficiency virus 1, 3B, CCRF-CEM.
Series [3] has as its system Human immunodeficiency virus 2. The series is described as follows: Antiviral activity against HIV2 ROD infected in human CEM/0 cells assessed as inhibition of virus-induced cytopathicity after 4 to 5 days. The following applies: Human immunodeficiency virus 2, ISOLATE ROD, CCRF-CEM. In kind it is functional, organism-based. In general terms: Damage to the host cells serves as the signal in cytopathic effect assays.

For series [4], the system named is Human immunodeficiency virus 2. The series is described as follows: Antiviral activity against HIV2 ROD infected in human CEM/TK- cells assessed as inhibition of virus-induced cytopathicity after 4 to 5 days. The following applies: Human immunodeficiency virus 2, ISOLATE ROD. In kind it is functional, organism-based.
Series [5] has as its system Moloney murine sarcoma virus. The series is described as follows: Antiviral activity against murine sarcoma virus infected in murine C3H/3T3 cells assessed as inhibition of virus-induced cell transformation.

The structures appear in SMILES notation.

For the molecule `Cc1cn([C@H]2C=C[C@@H](CO)O2)c(=O)[nH]c1=O` [STAVUDINE], in series [1], the CC50 (as a rule, the concentration that lowers cell viability or growth by half) is greater than 250000 nM. For the same molecule, the EC50 – broadly, the concentration giving half of the maximal effect – in series [2] stood at 840 nM; in series [3], 750 nM; in series [4] it was 132000 nM; in series [5] it was 2500 nM.
Taken in the same sequence, the figures for `COC(=O)[C@H](C)N[P@@](=O)(OC[C@@H]1C=C[C@H](n2cc(C)c(=O)[nH]c2=O)O1)Oc1cccc2ccccc12` were 107000 nM, 120 nM, 450 nM, 250 nM and 720 nM.
On the same counts, the results for `COC(=O)[C@H](C)N[P@@](=O)(OC[C@@H]1C=C[C@H](n2cc(C)c(=O)[nH]c2=O)O1)Oc1ccc(OC)cc1` are 235000 nM, 1100 nM, 860 nM, 1900 nM and 5300 nM.
Taken in the same sequence, the figures for `COC(=O)[C@H](C)N[P@](=O)(OC[C@@H]1C=C[C@H](n2cc(C)c(=O)[nH]c2=O)O1)Oc1ccc(C)cc1` were 79000 nM, 120 nM, 140 nM, 32 nM and 1800 nM.
For `COC(=O)[C@H](C)N[P@](=O)(OC[C@@H]1C=C[C@H](n2cc(C)c(=O)[nH]c2=O)O1)Oc1ccc(OC)cc1`, the CC50 in series [1] is 77000 nM. In addition, the EC50 in series [2] turned out to be 150 nM; in series [3], 140 nM; in series [4] it was 48 nM; in series [5], 2000 nM.
Taken in the same sequence, the figures for `COC(=O)[C@H](C)N[P@@](=O)(OC[C@@H]1C=C[C@H](n2cc(C)c(=O)[nH]c2=O)O1)Oc1ccccc1C` were greater than 250000 nM, 1300 nM, 1300 nM, 2900 nM and 4000 nM.
On the same counts, the results for `COC(=O)[C@H](C)N[P@@](=O)(OC[C@@H]1C=C[C@H](n2cc(C)c(=O)[nH]c2=O)O1)Oc1ccc(C)cc1` are greater than 250000 nM, 820 nM, 460 nM, 2100 nM and 1800 nM.
On the same counts, the results for `COC(=O)[C@H](C)N[P@](=O)(OC[C@@H]1C=C[C@H](n2cc(C)c(=O)[nH]c2=O)O1)Oc1ccccc1C` are greater than 250000 nM, 1300 nM, 1100 nM, 1900 nM and 9800 nM.
`COC(=O)[C@H](C)N[P@](=O)(OC[C@@H]1C=C[C@H](n2cc(C)c(=O)[nH]c2=O)O1)Oc1cccc2ccccc12` registered a CC50 in series [1] of 70000 nM. Further, the EC50 in series [2] was 150 nM; in series [3] it was 160 nM; in series [4], 130 nM; in series [5] it was 530 nM.
